The source of these data is ChEMBL document CHEMBL1153248, “Inhibition of Yersinia protein tyrosine phosphatase by phosphonate derivatives of calixarenes” (Bioorg Med Chem Lett, 2010).

SMILES strings stand for the structures. Calls of active or inactive are those of the source. The calls are words filed in the database; no cut-off is given here.

As a reminder, the Ki is a dissociation constant, usually derived from enzyme kinetics or from competition with a known ligand. Lower therefore signals higher affinity. Usually IC50 stands for the point on the concentration scale where inhibition reaches its midpoint.

Experiment [1] in a line: Inhibition of Yersinia PTP. An outline of the steps: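 Recombinant Yop51* enzyme; p-nitrophenyl phosphate at 0.5–4.0 mM in 0.05 M BISTRIS pH 6.5 with 100 mM NaCl, 0.05% Brij-35, 0.6 vol% DMSO, 0.4 mM EDTA and 1 mM DTT. Substrate and inhibitor were preincubated 5 min at 30 °C, then enzyme was added. Initial rates were read as p-nitrophenol A410 (ε 18,300 M⁻¹ cm⁻¹). Ki came from Lineweaver–Burk analysis at several inhibitor levels, reported as mean and standard deviation.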

In experiment [2] the target is Receptor-type tyrosine-protein phosphatase beta (Homo sapiens, UniProt P23467). Nature of the experiment: Inhibition of human recombinant PTPbeta. A digest of the protocol: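 Human recombinant PTPβ; 1 mM p-nitrophenyl phosphate preincubated 5 min at 30 °C with varying inhibitor concentrations in 0.05 M BISTRIS pH 7.0 with 100 mM NaCl, 0.05% Brij-35, 0.8 vol% DMSO and 1 mM diethylenetriamine pentaacetic acid. Enzyme was added to start the reaction and A410 was followed over time. IC50 is the concentration halving activity after 5 min. For competitive inhibition, Ki was taken as ½ IC50 at substrate equal to Km.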

Experiment [3] in a line: Selectivity for human recombinant PTPbeta over Yersinia PTP.
Another experiment is filed under the species Homo sapiens. Nature of the experiment: Inhibition of human PP1 at 50 uM.

Chain of Receptor-type tyrosine-protein phosphatase beta (P23467 whole entry): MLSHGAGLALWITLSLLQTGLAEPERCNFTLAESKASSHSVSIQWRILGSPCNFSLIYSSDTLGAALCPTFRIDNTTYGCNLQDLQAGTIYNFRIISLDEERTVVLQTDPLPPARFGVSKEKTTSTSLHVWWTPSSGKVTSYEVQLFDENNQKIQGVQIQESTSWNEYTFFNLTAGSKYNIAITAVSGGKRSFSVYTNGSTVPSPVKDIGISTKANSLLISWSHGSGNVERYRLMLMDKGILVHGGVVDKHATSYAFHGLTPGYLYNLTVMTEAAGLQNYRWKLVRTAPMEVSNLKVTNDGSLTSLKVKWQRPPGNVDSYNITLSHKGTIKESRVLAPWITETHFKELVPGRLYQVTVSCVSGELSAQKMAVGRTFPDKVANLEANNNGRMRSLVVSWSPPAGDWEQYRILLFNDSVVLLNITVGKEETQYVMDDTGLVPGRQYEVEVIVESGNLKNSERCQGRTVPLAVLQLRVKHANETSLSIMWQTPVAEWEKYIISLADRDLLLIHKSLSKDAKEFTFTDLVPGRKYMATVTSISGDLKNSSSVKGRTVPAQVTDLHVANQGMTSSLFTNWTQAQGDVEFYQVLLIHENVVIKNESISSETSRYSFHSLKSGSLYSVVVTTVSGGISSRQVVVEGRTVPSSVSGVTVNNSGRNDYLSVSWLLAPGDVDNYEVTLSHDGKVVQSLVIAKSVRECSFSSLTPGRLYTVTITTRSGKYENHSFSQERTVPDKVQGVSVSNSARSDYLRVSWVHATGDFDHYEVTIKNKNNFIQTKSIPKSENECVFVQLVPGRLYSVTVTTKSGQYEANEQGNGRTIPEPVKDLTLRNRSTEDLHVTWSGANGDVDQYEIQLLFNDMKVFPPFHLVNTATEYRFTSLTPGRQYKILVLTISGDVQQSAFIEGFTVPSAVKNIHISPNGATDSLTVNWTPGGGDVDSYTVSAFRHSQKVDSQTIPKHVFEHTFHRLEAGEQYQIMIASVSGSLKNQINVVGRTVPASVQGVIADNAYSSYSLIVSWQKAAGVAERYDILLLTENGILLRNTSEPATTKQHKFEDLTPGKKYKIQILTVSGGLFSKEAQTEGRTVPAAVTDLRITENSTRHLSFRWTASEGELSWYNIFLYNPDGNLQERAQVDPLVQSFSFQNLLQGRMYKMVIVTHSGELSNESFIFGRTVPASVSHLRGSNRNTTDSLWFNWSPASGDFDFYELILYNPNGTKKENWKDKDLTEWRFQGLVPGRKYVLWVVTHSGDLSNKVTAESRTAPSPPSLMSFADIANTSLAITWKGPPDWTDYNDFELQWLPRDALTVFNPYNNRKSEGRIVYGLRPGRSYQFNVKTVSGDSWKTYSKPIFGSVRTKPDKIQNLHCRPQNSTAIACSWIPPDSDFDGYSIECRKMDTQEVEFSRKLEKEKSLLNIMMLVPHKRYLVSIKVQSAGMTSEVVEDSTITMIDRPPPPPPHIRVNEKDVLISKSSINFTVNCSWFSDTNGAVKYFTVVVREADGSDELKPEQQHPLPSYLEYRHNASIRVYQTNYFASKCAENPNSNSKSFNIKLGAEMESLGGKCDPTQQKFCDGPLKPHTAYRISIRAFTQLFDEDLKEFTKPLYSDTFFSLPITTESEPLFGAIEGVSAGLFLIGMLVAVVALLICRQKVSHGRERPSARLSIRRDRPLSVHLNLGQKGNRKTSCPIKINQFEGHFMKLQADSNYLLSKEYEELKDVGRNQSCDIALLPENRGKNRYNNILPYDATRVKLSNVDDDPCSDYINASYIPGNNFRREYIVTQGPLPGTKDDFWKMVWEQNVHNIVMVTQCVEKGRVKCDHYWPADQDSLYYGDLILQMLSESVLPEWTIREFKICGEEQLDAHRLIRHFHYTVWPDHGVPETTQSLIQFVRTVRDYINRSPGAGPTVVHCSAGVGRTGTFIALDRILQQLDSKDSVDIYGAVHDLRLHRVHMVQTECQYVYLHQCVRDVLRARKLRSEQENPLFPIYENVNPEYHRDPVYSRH

Compound `O=P(O)(O)C(c1cc2c(O)c(c1)Cc1cc(C(P(=O)(O)O)P(=O)(O)O)cc(c1O)Cc1cc(C(P(=O)(O)O)P(=O)(O)O)cc(c1O)Cc1cc(C(P(=O)(O)O)P(=O)(O)O)cc(c1O)C2)P(=O)(O)O` displayed a Ki in experiment [1] of 40 µM.

On to `O=P(O)(O)Cc1cc2c(O)c(c1)Sc1cc(CP(=O)(O)O)cc(c1O)Sc1cc(CP(=O)(O)O)cc(c1O)Sc1cc(CP(=O)(O)O)cc(c1O)S2`, for which the Ki in experiment [1] was 0.22 µM. The IC50 in experiment [2] is 0.13 µM. Further, the fold change (FC) in experiment [3] came out at 3. The outcome in the experiment listed under Homo sapiens was inactive.

With `CCCOc1c2cccc1Cc1cc(C(P(=O)(O)O)P(=O)(O)O)cc(c1O)Cc1cccc(c1OCCC)Cc1cccc(c1O)C2`, in experiment [1], the inhibitory constant (Ki) was found to be 7.1 µM.

`O=P(O)(O)Cc1cc2c(O)c(c1)Cc1cc(CP(=O)(O)O)cc(c1O)Cc1cc(CP(=O)(O)O)cc(c1O)Cc1cc(CP(=O)(O)O)cc(c1O)C2`: in experiment [1], the Ki was found to be 0.92 µM. Further, the 50% inhibitory concentration (IC50) in experiment [2] amounted to 3.8 µM. The outcome in the experiment filed under Homo sapiens was inactive.

Consider `O=P(O)(O)C(c1ccc(O)cc1)P(=O)(O)O`, for which, in experiment [1], the Ki came to 570 µM.

For `CCCOc1c2cccc1Cc1cc(C(P(=O)(O)O)P(=O)(O)O)cc(c1O)Cc1cccc(c1OCCC)Cc1cc(C(P(=O)(O)O)P(=O)(O)O)cc(c1O)C2`, the Ki in experiment [1] was found to be 1.4 µM. Besides, the IC50 in experiment [2] is 32 µM. The result in the experiment listed under Homo sapiens was inactive.
